Reference: article PMC6120731 (ACS Omega, 2018)

Columns and labels:
[1] = molecular target: T1, human recombinant GIVA cPLA2 (Homo sapiens, UniProt P47712); format: biochemical
T1 sequence (P47712 1-749): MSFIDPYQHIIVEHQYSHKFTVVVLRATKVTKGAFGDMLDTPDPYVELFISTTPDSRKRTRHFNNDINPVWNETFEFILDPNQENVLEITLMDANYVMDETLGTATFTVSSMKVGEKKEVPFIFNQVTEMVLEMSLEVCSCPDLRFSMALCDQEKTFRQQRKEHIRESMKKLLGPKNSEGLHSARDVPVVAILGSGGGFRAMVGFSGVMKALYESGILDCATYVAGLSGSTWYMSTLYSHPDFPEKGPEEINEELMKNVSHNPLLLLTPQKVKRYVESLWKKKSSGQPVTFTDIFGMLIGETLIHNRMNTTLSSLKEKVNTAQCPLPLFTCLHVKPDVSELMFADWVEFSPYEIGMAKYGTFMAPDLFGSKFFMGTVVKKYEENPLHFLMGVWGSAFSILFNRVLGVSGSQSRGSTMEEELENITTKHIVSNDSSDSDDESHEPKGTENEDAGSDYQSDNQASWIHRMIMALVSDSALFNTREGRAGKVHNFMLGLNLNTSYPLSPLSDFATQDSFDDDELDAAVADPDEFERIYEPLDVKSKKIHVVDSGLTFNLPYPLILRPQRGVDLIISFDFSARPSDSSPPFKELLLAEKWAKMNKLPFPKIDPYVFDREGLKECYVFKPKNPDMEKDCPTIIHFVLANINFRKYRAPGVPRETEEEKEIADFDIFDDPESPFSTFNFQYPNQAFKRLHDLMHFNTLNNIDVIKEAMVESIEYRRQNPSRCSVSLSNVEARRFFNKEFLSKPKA

plasma stability study = format: in vitro ADME; details: 37 °C, 1 mg/mL
Procedure, shortened: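 Test compound added to preheated human plasma (37 °C) at a final 1 mg/mL. Aliquots taken at 0, 15, 30 and 60 min, quenched with acetonitrile, vortexed and centrifuged 5 min. Supernatants analysed by LC-HRMS/MS (negative ESI, C18 column, acetonitrile/isopropanol–water gradient with 0.01% formic acid). Each sample run in triplicate. Percent remaining relative to initial concentration plotted against time.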

Compound | inhibition of GIVA cPLA2 (in words) [1] | parent compound in human plasma after 30 min (plasma stability study) | further results
CCCCOc1ccc(CCCCC(=O)C(=O)O)cc1 [Compound 29, 6-(4-Butoxyphenyl)-2-oxohexanoic Acid] | very weak inhibition | – | –
CCCCOc1ccc(CCCCC(=O)C(=O)OCCCCC(=O)O)cc1 [Compound 25a, 5-((6-(4-Butoxyphenyl)-2-oxohexanoyl)oxy)pentanoic Acid] | – | not detectable | times less potent than 25b against GIVA cPLA2 [1]: 3 times
5-((6-(4-Butoxyphenyl)hexanoyl)oxy)pentanoic Acid [Compound 27b] | no inhibition | – | –
CCCCCCOc1ccc(CCCCC(=O)C(=O)OCCCCC(=O)O)cc1 [Compound 25b, 5-((6-(4-(Hexyloxy)phenyl)-2-oxohexanoyl)oxy)pentanoic Acid] | – | not detectable | selectivity for GIVA cPLA2 over GVIA iPLA2 [1]: at least 500 fold; times more potent than 6 against GIVA cPLA2 [1]: 4 times
5-((6-(4-Butoxyphenyl)-2-fluorohexanoyl)oxy)pentanoic Acid [Compound 27a] | abolished the inhibitory potency | – | percent parent compound remaining after 1 h (plasma stability study; human plasma, 1 h): ~100%
